From ChEMBL document CHEMBL1125330, “N-substituted pyrazino[2,3-c][1,2,6]thiadiazine 2,2-dioxides. A new class of diuretics” (J Med Chem, 1992) come the findings set out here.

Data set [1] concerns Rattus norvegicus. Nature of the data set: Volume of urine 2 hr after the compound was administered 125 mg/kg po in rat. The arrangement: dose 125 mg/kg, route oral. The following applies: in vivo. The format is ADME, organism-based. The procedure, abridged:
(§1)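 Onset/duration protocol: male Sprague-Dawley rats (HC/CFY, 175-200 g), food and water withdrawn for 18 h before and during the test. Single gavage dose in 1% carboxymethyl cellulose/0.1% Tween 80 (0.5 mL/100 g bw), then distilled water load (2.5 mL/100 g bw po). Two rats per metabolic cage, six pairs per group. Urine collected at 0-1, 1-2, 2-3, 3-4 and 4-6 h; Na+ by flame photometry. Vehicle controls; nonpaired Student t-test.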

Data set [2] deals with Rattus norvegicus. Description: Mean potassium excretion in rats when compound administered at 20 mg/kg po and vehicle dosed at 78.97 umol/kg. The format is ADME, organism-based. The arrangement: dose 20 mg/kg, route oral. The conditions noted are these: in vivo. An outline of the steps: (§2)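 Male Sprague-Dawley rats (HC/CFY, 175-200 g), no food or water for 18 h before and during the test. Single gavage dose (2.5-160 mg/kg; vehicle 1% carboxymethyl cellulose/0.1% Tween 80, 0.5 mL/100 g bw), then distilled water 2.5 mL/100 g bw po. Individual metabolic cages, 6 h urine. K+ by flame photometry, Cl- colorimetric, as mequiv/6 h/kg bw; unpaired Student t-test vs control.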

The test system of data set [3] is Rattus norvegicus. Description: Volume of urine 1 hr after the compound was administered 125 mg/kg po in rat. It counts as ADME, organism-based. Details: dose 125 mg/kg, route oral. The conditions noted are these: in vivo. The procedure, abridged: as §1
The species entered for data set [4] is Rattus norvegicus. Description: Dose required to produce increase in 50 % in urine production vs control groups. It counts as functional. An outline of the steps: (§3)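 Male Sprague-Dawley rats (HC/CFY, 175-200 g), fasted and water-deprived 18 h before and during the test. Compound dosed by gavage in 1% carboxymethyl cellulose/0.1% Tween 80, then water load 2.5 mL/100 g bw po. Urine collected 6 h in metabolic cages; Na+ by flame photometry. Effective doses vs vehicle controls derived by linear regression of dose-response data.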

Data set [5] relates to Rattus norvegicus. Description: Mean potassium excretion in rats when compound administered at 80 mg/kg po and vehicle dosed at 315.88 umol/kg. It counts as ADME, organism-based. The arrangement: dose 80 mg/kg, route oral. The conditions noted are these: in vivo. The procedure, abridged:
(§4)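 Male Sprague-Dawley rats (HC/CFY, 175-200 g) fasted and water-deprived 18 h before and during the test. Dosed by gavage at 2.5-160 mg/kg in 1% carboxymethyl cellulose/0.1% Tween 80, 0.5 mL/100 g bw. Immediately hydrated with water (2.5 mL/100 g bw, po). Urine collected 6 h in metabolic cages; Na+ and K+ by flame photometry; mean mequiv/6 h/kg bw; nonpaired Student t-test.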

Data set [6] relates to Rattus norvegicus. Nature of the data set: Mean potassium excretion in rats when compound administered at 160 mg/kg po and vehicle dosed at 631.76 umol/kg. The arrangement: dose 160 mg/kg, route oral. The format is ADME, organism-based. The conditions noted are these: in vivo. The procedure, abridged:
as §2

Data set [7] has as its system Rattus norvegicus. Description: Mean potassium excretion in rats when compound administered at 2.5 mg/kg po and vehicle dosed at 9.87 umol/kg. It counts as ADME, organism-based. The arrangement: dose 2.5 mg/kg, route oral. The following applies: in vivo. The procedure, abridged: as §2
The test system of data set [8] is Rattus norvegicus. Nature of the data set: Mean potassium excretion in rats when compound administered at 10 mg/kg po and vehicle dosed at 39.48 umol/kg. Details: dose 10 mg/kg, route oral. It counts as ADME, organism-based. The conditions noted are these: in vivo. An outline of the steps: as §2
The subject of data set [9] is Rattus norvegicus. Nature of the data set: Mean sodium excretion in rats when compound administered at 40 mg/kg po and vehicle dosed at 157.94 umol/kg. It counts as ADME, organism-based. Details: dose 40 mg/kg, route oral. The following applies: in vivo. An outline of the steps: as §4
Data set [10] deals with Rattus norvegicus. Description: Mean urinary output in rats when compound administered at 20 mg/kg po and vehicle dosed at 78.97 umol/kg. The format is ADME, organism-based, Urine. The arrangement: dose 20 mg/kg, route oral. The following applies: in vivo. The procedure, abridged: (§5)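 Water-loaded male Sprague-Dawley rats (HC/CFY, 175-200 g) fasted and without water for 18 h. Oral gavage of 2.5-160 mg/kg in 1% CMC with 0.1% Tween 80, then distilled water 2.5 mL/100 g po. Urine collected 6 h in metabolic cages, mean output in mL/6 h/kg bw. Unpaired Student t-test against vehicle; dose-response by linear regression.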

The subject of data set [11] is Rattus norvegicus. Nature of the data set: Mean urinary output in rats when compound administered at 2.5 mg/kg po and vehicle dosed at 9.87 umol/kg. The arrangement: dose 2.5 mg/kg, route oral. The following applies: in vivo. It counts as ADME, organism-based, Urine. The procedure, abridged:
as §5

Data set [12] deals with Rattus norvegicus. Description: Urinary sodium 2 hr after the compound was administered 125 mg/kg po in rat. The format is ADME, organism-based, Urine. The following applies: in vivo. The arrangement: dose 125 mg/kg, route oral. The procedure, abridged: (§6)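 Onset and duration study in fasted, water-loaded male Sprague-Dawley rats housed two per metabolic cage, six pairs per group. Single oral dose given, then water 2.5 mL/100 g po. Urine volume and sodium (flame photometry) measured over 0-1, 1-2, 2-3, 3-4 and 4-6 h intervals. Mean values compared with vehicle by Student t-test.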

Data set [13] relates to Rattus norvegicus. Nature of the data set: Dose required to produce an excretion of 2 mequiv of Na+/kg bw/6h vs control groups. The format is functional. The procedure, abridged: as §3
The test system of data set [14] is Rattus norvegicus. Nature of the data set: Mean urinary output in rats when compound administered at 0 mg/kg po and vehicle dosed at 0 umol/kg. It counts as ADME, organism-based, Urine. The arrangement: dose 0 mg/kg, route oral. The conditions noted are these: in vivo. The procedure, abridged:
as §5

The subject of data set [15] is Rattus norvegicus. Nature of the data set: Mean urinary output in rats when compound administered at 40 mg/kg po and vehicle dosed at 157.94 umol/kg. It counts as ADME, organism-based, Urine. The arrangement: dose 40 mg/kg, route oral. The conditions noted are these: in vivo. An outline of the steps:
as §5

For data set [16], the system named is Rattus norvegicus. Nature of the data set: Mean urinary output in rats when compound administered at 10 mg/kg po and vehicle dosed at 39.48 umol/kg. It counts as ADME, organism-based, Urine. Details: dose 10 mg/kg, route oral. The following applies: in vivo. The procedure, abridged: as §5
Data set [17] relates to Rattus norvegicus. Nature of the data set: Volume of urine 4 hr after the compound was administered 125 mg/kg po in rat. It counts as ADME, organism-based. Details: dose 125 mg/kg, route oral. The following applies: in vivo. An outline of the steps:
as §1

The subject of data set [18] is Rattus norvegicus. Nature of the data set: Mean Chlorine excretion in rats when compound administered at 2.5 mg/kg po and vehicle dosed at 9.87 umol/kg. The format is ADME, organism-based. The arrangement: dose 2.5 mg/kg, route oral. The following applies: in vivo. An outline of the steps:
as §2

Data set [19] has as its system Rattus norvegicus. Nature of the data set: Mean potassium excretion in rats when compound administered at 5 mg/kg po and vehicle dosed at 19.74 umol/kg. The arrangement: dose 5 mg/kg, route oral. The conditions noted are these: in vivo. It counts as ADME, organism-based. An outline of the steps:
as §4

For data set [20], the system named is Rattus norvegicus. Description: Mean Chlorine excretion in rats when compound administered at 40 mg/kg po and vehicle dosed at 157.94 umol/kg. The conditions noted are these: in vivo. The format is ADME, organism-based. Details: dose 40 mg/kg, route oral. An outline of the steps:
as §2

Data set [21] concerns Rattus norvegicus. Description: Urinary sodium 4 hr after the compound was administered 125 mg/kg po in rat. The format is ADME, organism-based, Urine. Details: dose 125 mg/kg, route oral. The following applies: in vivo. An outline of the steps: as §6
In data set [22] the test system is Rattus norvegicus. Nature of the data set: Mean sodium excretion in rats when compound administered at 2.5 mg/kg po and vehicle dosed at 9.87 umol/kg. The format is ADME, organism-based. The arrangement: dose 2.5 mg/kg, route oral. The conditions noted are these: in vivo. An outline of the steps: as §4
Data set [23] concerns Rattus norvegicus. Nature of the data set: Mean Chlorine excretion in rats when compound administered at 5 mg/kg po and vehicle dosed at 19.74 umol/kg. The arrangement: dose 5 mg/kg, route oral. It counts as ADME, organism-based. The following applies: in vivo. The procedure, abridged: as §2

The ED50 is the dose that gives a 50% effect, or the effect in half of the subjects. A low value points to an effect at a small dose. For `Nc1nc(N)c2nc(-c3ccccc3)c(N)nc2n1`, the Urine volume with Rattus norvegicus [1] turned out to be 3.2 mL; in the data set with Rattus norvegicus [3] it was 0.48 mL; in the data set on Rattus norvegicus [17], 1.78 mL. In addition, the K is 0.16 m equiv 6hr-1 kg-1 (body weight)-1 in the data set with Rattus norvegicus [2]; 0.14 m equiv 6hr-1 kg-1 (body weight)-1 in the data set on Rattus norvegicus [5]; 0.21 m equiv 6hr-1 kg-1 (body weight)-1 in the data set on Rattus norvegicus [6]; 0.32 m equiv 6hr-1 kg-1 (body weight)-1 in the data set on Rattus norvegicus [7]; 0.18 m equiv 6hr-1 kg-1 (body weight)-1 in the data set with Rattus norvegicus [8]; 0.19 m equiv 6hr-1 kg-1 (body weight)-1 in the data set with Rattus norvegicus [19]. In addition, it took a dose of 34.5 mg/kg to reach the 50% effect level in the data set filed under Rattus norvegicus [4] (ED50). Also, the Na in the data set on Rattus norvegicus [9] is listed as 2.88 m equiv 6hr-1 kg-1 (body weight)-1; in the data set on Rattus norvegicus [22], 1.69 m equiv 6hr-1 kg-1 (body weight)-1. The V in the data set with Rattus norvegicus [10] is 32.87 ml 6hr-1 (kg of body weight)-1; in the data set with Rattus norvegicus [11], 31.39 ml 6hr-1 (kg of body weight)-1; in the data set with Rattus norvegicus [14], 24.94 ml 6hr-1 (kg of body weight)-1; with Rattus norvegicus [15], 38.1 ml 6hr-1 (kg of body weight)-1; with Rattus norvegicus [16] it was 31.13 ml 6hr-1 (kg of body weight)-1. For the same compound, the “Urinary Na+” value was found to be 0.16 m equiv with Rattus norvegicus [12] and 0.15 m equiv in the data set with Rattus norvegicus [21]. For the same compound, the ED2 in the data set on Rattus norvegicus [13] was 3.8 mg/kg. The Cl- is recorded as 1.34 m equiv 6hr-1 kg-1 (body weight)-1 in the data set with Rattus norvegicus [18], 2.83 m equiv 6hr-1 kg-1 (body weight)-1 in the data set with Rattus norvegicus [20] and 1.55 m equiv 6hr-1 kg-1 (body weight)-1 in the data set with Rattus norvegicus [23].
